# Source: ChEMBL document CHEMBL1153616, “Synthesis and antiviral activity of new pyrazole and thiazole derivatives” (Eur J Med Chem, 2009)
# Activity calls are given as the source filed them. The rule behind the calls is not given here.
# Key:
# [1] = tested on: Coxsackievirus B4; test: Antiviral activity against Coxsackievirus B4 infected in human HeLa cells assessed as inhibition of virus-induced cytopathicity after 3 days; assay type: functional, organism-based; conditions: Enterovirus B, 72 h
# In short: (§1)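 Confluent cell monolayers infected with 100 CCID50 virus; after 2 h adsorption at 37 °C, virus removed and serial compound dilutions added (DMSO stocks 10 mg/ml). Incubated 37 °C for 3 days until complete CPE in untreated virus control.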
# [2] = tested on: Human alphaherpesvirus 1; test: Antiviral activity against thymidine kinase-deficient ACV-resistant HSV1 KOS infected in human HEL cells assessed as inhibition of virus-induced cytopathicity after 3 days; assay type: functional, organism-based; conditions: Human alphaherpesvirus 1, KOS, 72 h
# [3] = tested on: Respiratory syncytial virus; test: Antiviral activity against RSV infected in human HeLa cells assessed as inhibition of virus-induced cytopathicity after 3 days; assay type: functional, organism-based; conditions: 72 h
# In short: as §1, with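 “control. EC50 = concentration protecting 50% of infected cells from viral cytopathogenicity; ">" marks highest concentration tested.” for “control.”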
# [4] = tested on: Coxsackievirus B4; test: Antiviral activity against Coxsackievirus B4 infected in african green monkey Vero cells assessed as inhibition of virus-induced cytopathicity after 3 days; assay type: functional, organism-based; conditions: Enterovirus B, 72 h
# In short: as §1, with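 “control. EC50 = concentration protecting 50% of infected cells from viral cytopathogenicity; ">" marks highest concentration tested.” for “control.”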
# [5] = Cytotoxicity against HEL cells assessed as minimum cytotoxic concentration required to cause microscopically detectable alteration in normal cell morphology; assay type: cell-based; conditions: human
# In short: (§2)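 Run in parallel with antiviral assays on uninfected cell cultures; test compounds from 10 mg/ml DMSO stocks in serial dilution. Value is minimum cytotoxic concentration (MCC) producing microscopically detectable alteration of normal cell morphology.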
# [6] = tested on: Vesicular stomatitis virus; test: Antiviral activity against Vesicular stomatitis virus infected in human HeLa cells assessed as inhibition of virus-induced cytopathicity after 3 days; assay type: functional, organism-based; conditions: 72 h
# [7] = tested on: Sindbis virus; test: Antiviral activity against Sindbis virus infected in african green monkey Vero cells assessed as inhibition of virus-induced cytopathicity after 3 days postinfection; assay type: functional, organism-based; conditions: 72 h
# In short: as §1, with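 “control. EC50 = concentration protecting 50% of infected cells from viral cytopathogenicity; ">" marks highest concentration tested.” for “control.”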
# [8] = tested on: Human respirovirus 3; test: Antiviral activity against Parainfluenza virus type 3 infected in african green monkey Vero cells assessed as inhibition of virus-induced cytopathicity after 3 days; assay type: functional, organism-based; conditions: Human respirovirus 3, Vero, 72 h
# In short: as §1, with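 “control. EC50 = concentration protecting 50% of infected cells from viral cytopathogenicity; ">" marks highest concentration tested.” for “control.”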
# [9] = tested on: Punta Toro virus; test: Antiviral activity against Punta Toro virus infected in african green monkey Vero cells assessed as inhibition of virus-induced cytopathicity after 3 days; assay type: functional, organism-based; conditions: 72 h; in short: as §1
# [10] = Cytotoxicity against african green monkey Vero cells assessed as minimum cytotoxic concentration required to cause microscopically detectable alteration in normal cell morphology; assay type: cell-based; conditions: chlorocebus sabaeus; in short: as §2
# [11] = Cytotoxicity against human HeLa cells assessed as minimum cytotoxic concentration required to cause microscopically detectable alteration in normal cell morphology; assay type: cell-based; in short: as §2
# [12] = tested on: Vesicular stomatitis virus; test: Antiviral activity against Vesicular stomatitis virus infected in human HEL cells assessed as inhibition of virus-induced cytopathicity after 3 days; assay type: functional, organism-based; conditions: 72 h
# [13] = tested on: Mammalian orthoreovirus 1; test: Antiviral activity against Reovirus 1 infected in african green monkey Vero cells assessed as inhibition of virus-induced cytopathicity after 3 days; assay type: functional, organism-based; conditions: Mammalian orthoreovirus 1, Vero, 72 h
# In short: as §1, with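 “control. EC50 = concentration protecting 50% of infected cells from viral cytopathogenicity; ">" marks highest concentration tested.” for “control.”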
# [14] = Selectivity index, ratio of MCC for human HeLa cells to EC50 for Coxsackievirus B4; assay type: toxicity, cell-based; conditions: read-out: Selectivity Index
# In short: (§3)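 The ratio was MCC/EC50. MCC was the minimum concentration causing microscopically visible change in normal morphology of uninfected HEL, HeLa or Vero cells, scored in parallel with the antiviral test. EC50 came from the CPE assay: 100 CCID50 infection, 2 h adsorption at 37 °C, serial compound dilutions, and 3 days at 37 °C. It was the concentration protecting 50% of cells from virus-induced CPE.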
# [15] = tested on: Human alphaherpesvirus 1; test: Antiviral activity against HSV1 KOS infected in human HEL cells assessed as inhibition of virus-induced cytopathicity after 3 days; assay type: functional, organism-based; conditions: Human alphaherpesvirus 1, KOS, 72 h
# [16] = tested on: Vaccinia virus; test: Antiviral activity against Vaccinia virus infected in human HEL cells assessed as inhibition of virus-induced cytopathicity after 3 days; assay type: functional, organism-based; conditions: Orthopoxvirus vaccinia, 72 h
# [17] = tested on: Human alphaherpesvirus 2; test: Antiviral activity against HSV2 G infected in human HEL cells assessed as inhibition of virus-induced cytopathicity after 3 days; assay type: functional, organism-based; conditions: Human alphaherpesvirus 2, strain G, 72 h
# In short: as §1, with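 “control. EC50 = concentration protecting 50% of infected cells from viral cytopathogenicity; ">" marks highest concentration tested.” for “control.”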
# [18] = tested on: Vaccinia virus; test: Antiviral activity against Vaccinia virus Lister; assay type: functional, organism-based
# [19] = Selectivity index, ratio of MCC for african green monkey Vero cells to EC50 for Reovirus 1; assay type: toxicity, cell-based; conditions: read-out: Selectivity Index; in short: as §3
# [20] = Selectivity index, ratio of MCC for african green monkey Vero cells to EC50 for Punta Toro virus; assay type: toxicity, cell-based; conditions: read-out: Selectivity Index; in short: as §3
# [21] = Selectivity index, ratio of MCC for human HEL cells to EC50 for sVaccinia virus; assay type: toxicity, cell-based; in short: as §3
# [22] = tested on: Cowpox virus; test: Antiviral activity against Cowpox virus Brighton; assay type: functional, organism-based; conditions: Cowpox virus (Brighton Red)
# [23] = tested on: Vaccinia virus; test: Antiviral activity against Vaccinia virus Western Reserve; assay type: functional, organism-based; conditions: Orthopoxvirus vaccinia
# [24] = Selectivity index, ratio of MCC for african green monkey Vero cells to EC50 for Sindbis virus; assay type: toxicity, cell-based; conditions: read-out: Selectivity Index; in short: as §3
# [25] = Selectivity index, ratio of MCC for african green monkey Vero cells to EC50 for Coxsackievirus B4; assay type: toxicity, cell-based; conditions: read-out: Selectivity Index; in short: as §3
# [26] = tested on: Vaccinia virus; test: Antiviral activity against Vaccinia virus Copenhagen; assay type: functional, organism-based; conditions: Orthopoxvirus vaccinia
# [27] = Selectivity index, ratio of MCC for human HEL cells to EC50 for sVesicular stomatitis virus; assay type: toxicity, cell-based; conditions: read-out: Selectivity Index; in short: as §3
SMILES,EC50 [1],EC50 [2],EC50 [3],EC50 [4],MCC [5],EC50 [6],EC50 [7],EC50 [8],EC50 [9],MCC [10],MCC [11],EC50 [12],EC50 [13],selectivity ratio [14],EC50 [15],EC50 [16],EC50 [17],selectivity ratio [19],selectivity ratio [20],selectivity ratio [24],other results
Cc1ccc(C2=NN(C(N)=S)C(c3ccc(OCc4ccccc4)cc3)C2)cc1 (stereo not drawn),> 0.8 µg/mL,> 20 µg/mL,> 0.8 µg/mL,> 20 µg/mL,100 µg/mL,> 0.8 µg/mL,> 20 µg/mL,> 20 µg/mL,> 20 µg/mL,100 µg/mL,4 µg/mL,> 20 µg/mL,> 20 µg/mL,5,> 20 µg/mL,> 20 µg/mL,> 20 µg/mL,,,,
CC(=O)N1N=C(c2ccc(Cl)cc2)CC1c1ccc(OCc2ccccc2)cc1 (stereo not drawn),> 20 µg/mL,> 20 µg/mL,> 20 µg/mL,> 4 µg/mL,100 µg/mL,> 20 µg/mL,> 4 µg/mL,> 4 µg/mL,> 4 µg/mL,20 µg/mL,≥ 20 µg/mL,> 20 µg/mL,> 4 µg/mL,,> 20 µg/mL,7 µg/mL,> 20 µg/mL,5,5,5,Activity [18]: inactive; selectivity ratio [21]: 3.6; Activity [22]: inactive; Activity [23]: inactive; selectivity ratio [25]: 5; Activity [26]: inactive
CC(=O)N1N=C(c2ccc(C)cc2)CC1c1ccc(OCc2ccccc2)cc1 (stereo not drawn),> 4 µg/mL,> 4 µg/mL,> 4 µg/mL,> 4 µg/mL,20 µg/mL,> 4 µg/mL,> 4 µg/mL,> 4 µg/mL,> 4 µg/mL,20 µg/mL,20 µg/mL,> 4 µg/mL,> 4 µg/mL,5,> 4 µg/mL,> 4 µg/mL,> 4 µg/mL,5,5,5,selectivity ratio [25]: 5; selectivity ratio [27]: 5
Cc1ccc(C2=NN(C3=NC(=O)CS3)C(c3ccc(OCc4ccccc4)cc3)C2)cc1 (stereo not drawn),> 20 µg/mL,> 4 µg/mL,> 20 µg/mL,> 20 µg/mL,20 µg/mL,> 20 µg/mL,> 20 µg/mL,> 20 µg/mL,> 20 µg/mL,100 µg/mL,100 µg/mL,> 4 µg/mL,> 20 µg/mL,,> 4 µg/mL,> 4 µg/mL,> 4 µg/mL,,,,selectivity ratio [27]: 5
Clc1ccc(C2=NN(c3nc(-c4ccc(Cl)cc4)cs3)C(c3ccc(OCc4ccccc4)cc3)C2)cc1 (stereo not drawn),> 100 µg/mL,> 100 µg/mL,> 100 µg/mL,> 20 µg/mL,> 100 µg/mL,> 100 µg/mL,> 20 µg/mL,> 20 µg/mL,> 20 µg/mL,100 µg/mL,> 100 µg/mL,> 100 µg/mL,> 20 µg/mL,,> 100 µg/mL,> 100 µg/mL,> 100 µg/mL,,,,
CC(=O)N1N=C(c2ccc(Br)cc2)CC1c1ccc(OCc2ccccc2)cc1 (stereo not drawn),> 20 µg/mL,> 20 µg/mL,> 20 µg/mL,> 20 µg/mL,100 µg/mL,> 20 µg/mL,> 20 µg/mL,> 20 µg/mL,> 20 µg/mL,100 µg/mL,100 µg/mL,> 20 µg/mL,> 20 µg/mL,,> 20 µg/mL,> 20 µg/mL,> 20 µg/mL,,,,
